ChEMBL document CHEMBL1138483, “Toward second generation hepatitis C virus NS3 serine protease inhibitors: discovery of novel P4 modified analogues with improved potency and pharmacokinetic profile” (J Med Chem, 2009)

Columns and labels:
Hepatitis C virus = test: Antiviral activity against HCV replication in human hepatoma cells by replicon assay; format: functional, Hepacivirus hominis
[1] = Binding affinity to HCV NS3 protease by spectrophotometry; design: species or system Hepacivirus hominis
[2] = AUC in po dosed rat; format: ADME, organism-based; conditions: plasma
[3] = AUC (0 to 24 hrs) in rat at 10 mg/kg, po; format: ADME, organism-based; design: time < 24 hr, dose 10 mg/kg, route oral; conditions: plasma
[4] = Bioavailability in rat at 10 mg/kg, po; format: ADME, organism-based; conditions: in vivo
[5] = Drug level in rat liver at 10 mg/kg, po after 6 hrs; format: ADME, organism-based; design: dose 10 mg/kg, route oral; conditions: read-out: Drug uptake
Outline: (§1)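 Oral dosing in rats at 10 mpk as a suspension in 0.4% HPMC; liver concentration measured in ng/g tissue at 1 h or 6 h after dosing.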

Rattus norvegicus = test: AUC in rat at 10 mg/kg, po; format: ADME, organism-based, Plasma; design: dose 10 mg/kg, route oral; conditions: in vivo
[6] = Drug level in rat liver at 10 mg/kg, po after 1 hr; format: ADME, organism-based; design: dose 10 mg/kg, route oral; conditions: read-out: Drug uptake; outline: as §1
[7] = AUC (0 to 6 hrs) in rat at 10 mg/kg, po; format: ADME, organism-based; design: time < 6 hr, dose 10 mg/kg, route oral; conditions: plasma

Compound | EC90 (Hepatitis C virus) [nM] | Ki [1] [nM] | further results
C=CCNC(=O)C(=O)C(CCC)NC(=O)[C@@H]1[C@@H]2[C@H](CN1C(=O)[C@@H](NC(=O)N[C@H](COC(=O)NCC)C(C)(C)C)C1(C)CCCCC1)C2(C)C (stereo not given in full) | 150 | 28 | 
CC(C)(C)OCC1(NC(=O)N[C@H](C(=O)N2C[C@H]3[C@@H]([C@H]2C(=O)NC(CC2CCC2)C(=O)C(N)=O)C3(C)C)C2(C)CCCCC2)CCCCC1 (stereo not given in full) |  | 120 | 
C=CCNC(=O)C(=O)C(CCC)NC(=O)[C@@H]1[C@@H]2[C@H](CN1C(=O)[C@@H](NC(=O)NC1(COC(=O)NCC)CCCCC1)C1(C)CCCCC1)C2(C)C (stereo not given in full) | 700 | 210 | 
CCNC(=O)OC[C@@H](NC(=O)N[C@H](C(=O)N1C[C@H]2[C@@H]([C@H]1C(=O)NC(CC1CCC1)C(=O)C(N)=O)C2(C)C)C1(C)CCCCC1)C(C)(C)C (stereo not given in full) | 150 | 8 | 
COC[C@@H](NC(=O)N[C@H](C(=O)N1C[C@H]2[C@@H]([C@H]1C(=O)NC(CC1CCC1)C(=O)C(N)=O)C2(C)C)C1Cc2ccccc2C1)C(C)(C)C (stereo not given in full) | 200 | 15 | AUC [2]: 0.1 µM·h
COC[C@@H](NC(=O)N[C@H](C(=O)N1C[C@H]2[C@@H]([C@H]1C(=O)NC(CC1CCC1)C(=O)C(N)=O)C2(C)C)C(C)(C)C)C(C)(C)C (stereo not given in full) |  | 120 | 
C=CCNC(=O)C(=O)C(CCC)NC(=O)[C@@H]1[C@@H]2[C@H](CN1C(=O)[C@@H](NC(=O)N[C@H](COC(=O)NCC)C1CCCCC1)C1(C)CCCCC1)C2(C)C (stereo not given in full) |  | 84 | 
COC[C@@H](NC(=O)N[C@H](C(=O)N1C[C@H]2[C@@H]([C@H]1C(=O)NC(CC1CCC1)C(=O)C(N)=O)C2(C)C)C1(C)CCCCC1)C(C)C (stereo not given in full) | 200 | 12 | 
CCNC(=O)OC[C@@H](NC(=O)N[C@H](C(=O)N1C[C@H]2[C@@H]([C@H]1C(=O)NC(CC1CC1)C(=O)C(N)=O)C2(C)C)C1Cc2ccccc2C1)C(C)(C)C (stereo not given in full) | 200 | 7 | 
C#CCCC(NC(=O)[C@@H]1[C@@H]2[C@H](CN1C(=O)[C@@H](NC(=O)N[C@H](COC(=O)NCC)C(C)(C)C)C1(C)CCCCC1)C2(C)C)C(=O)C(=O)NCC=C (stereo not given in full) | 150 | 9 | AUC(0-t) at 24 h [3]: 26 µM·h; bioavailability [4]: 43%; concentration at 6 h [5]: 1110 ng/g
CCNC(=O)OC[C@@H](NC(=O)N[C@H](C(=O)N1C[C@H]2[C@@H]([C@H]1C(=O)NC(CC1CCC1)C(=O)C(N)=O)C2(C)C)C1Cc2ccccc2C1)C(C)(C)C (stereo not given in full) | 100 | 7 | AUC (Rattus norvegicus): 0.3 µM·h; concentration at 1 h [6]: 244 ng/g
CC(C)(C)NC(=O)N[C@H](C(=O)N1C[C@H]2[C@@H]([C@H]1C(=O)NC(CC1CCC1)C(=O)C(N)=O)C2(C)C)C(C)(C)C (stereo not given in full) [BOCEPREVIR] | 350 | 14 | 
CC(C)(C)NC(=O)OC[C@@H](NC(=O)N[C@H](C(=O)N1C[C@H]2[C@@H]([C@H]1C(=O)NC(CC1CCC1)C(=O)C(N)=O)C2(C)C)C1Cc2ccccc2C1)C(C)(C)C (stereo not given in full) | 200 | 12 | 
COC[C@@H](NC(=O)N[C@H](C(=O)N1C[C@H]2[C@@H]([C@H]1C(=O)NC(CC1CCC1)C(=O)C(N)=O)C2(C)C)C1(C)CCCCC1)C(C)(C)C (stereo not given in full) | 150 | 24 | 
C#CCCC(NC(=O)[C@@H]1[C@@H]2[C@H](CN1C(=O)[C@@H](NC(=O)N[C@H](COC(=O)NCC1CC1)C(C)(C)C)C1(C)CCCCC1)C2(C)C)C(=O)C(=O)NCC=C (stereo not given in full) | 70 | 7 | AUC(0-t) at 6 h [7]: 5 µM·h; concentration at 6 h [5]: 581 ng/g
C=CCNC(=O)C(=O)C(CCC)NC(=O)[C@@H]1[C@@H]2[C@H](CN1C(=O)[C@@H](NC(=O)N[C@H](COC(=O)NCC)C(C)(C)C)C1Cc3ccccc3C1)C2(C)C (stereo not given in full) | 400 | 33 | AUC(0-t) at 6 h [7]: 0.7 µM·h
CCC[C@@](C)(COC)NC(=O)N[C@H](C(=O)N1C[C@H]2[C@@H]([C@H]1C(=O)NC(CC1CCC1)C(=O)C(N)=O)C2(C)C)C1(C)CCCCC1 (stereo not given in full) |  | 170 | 
CN(C)C(=O)OC[C@@H](NC(=O)N[C@H](C(=O)N1C[C@H]2[C@@H]([C@H]1C(=O)NC(CC1CCC1)C(=O)C(N)=O)C2(C)C)C1Cc2ccccc2C1)C(C)(C)C (stereo not given in full) | 300 | 23 | 
C=CCNC(=O)C(=O)C(CC1CC1)NC(=O)[C@@H]1[C@@H]2[C@H](CN1C(=O)[C@@H](NC(=O)N[C@H](COC(=O)NCC)C(C)(C)C)C1Cc3ccccc3C1)C2(C)C (stereo not given in full) | 400 | 50 | 
C=CCNC(=O)C(=O)C(CCC)NC(=O)[C@@H]1[C@@H]2[C@H](CN1C(=O)[C@@H](NC(=O)N[C@H](COC(=O)NCC1CC1)C(C)(C)C)C1(C)CCCCC1)C2(C)C (stereo not given in full) | 100 | 32 | 
CCNC(=O)OC[C@@H](NC(=O)N[C@H](C(=O)N1C[C@H]2[C@@H]([C@H]1C(=O)NC(CC1CCC1)C(=O)C(N)=O)C2(C)C)C1CCCCC1)C(C)(C)C (stereo not given in full) | 600 | 10 | 

Compound | EC90 (Hepatitis C virus) [nM] | Ki [1] [nM] | further results
C=CCNC(=O)C(=O)C(CCC)NC(=O)[C@@H]1[C@@H]2[C@H](CN1C(=O)[C@@H](NC(=O)N[C@H](COC(=O)NCC(C)C)C(C)(C)C)C1(C)CCCCC1)C2(C)C (stereo not given in full) |  | 58 | 
CNC(=O)OC[C@@H](NC(=O)N[C@H](C(=O)N1C[C@H]2[C@@H]([C@H]1C(=O)NC(CC1CCC1)C(=O)C(N)=O)C2(C)C)C1Cc2ccccc2C1)C(C)(C)C (stereo not given in full) | 200 | 9 | 
C=CCNC(=O)C(=O)C(CCC)NC(=O)[C@@H]1[C@@H]2[C@H](CN1C(=O)[C@@H](NC(=O)N[C@H](COC(=O)NCC1CCCCC1)C(C)(C)C)C1(C)CCCCC1)C2(C)C (stereo not given in full) |  | 130 | 
COC[C@@](C)(CC(C)C)NC(=O)N[C@H](C(=O)N1C[C@H]2[C@@H]([C@H]1C(=O)NC(CC1CCC1)C(=O)C(N)=O)C2(C)C)C1(C)CCCCC1 (stereo not given in full) |  | 50 | 
C#CCCC(NC(=O)[C@@H]1[C@@H]2[C@H](CN1C(=O)[C@@H](NC(=O)N[C@H](COC(=O)NCC)C(C)(C)C)C1Cc3ccccc3C1)C2(C)C)C(=O)C(=O)NCC=C (stereo not given in full) | 550 | 10 | 
C#CCCC(NC(=O)[C@@H]1[C@@H]2[C@H](CN1C(=O)[C@@H](NC(=O)N[C@H](COC(=O)NCC)C(C)(C)C)C1(C)CCCCC1)C2(C)C)C(=O)C(=O)NCCC (stereo not given in full) | 200 | 16 | 
C#CCCC(NC(=O)[C@@H]1[C@@H]2[C@H](CN1C(=O)[C@@H](NC(=O)N[C@H](COC(=O)NCC)C(C)(C)C)C1(C)CCCCC1)C2(C)C)C(=O)C(=O)NCC (stereo not given in full) | 200 | 21 | 
CCNC(=O)OC[C@@H](NC(=O)N[C@H](C(=O)N1C[C@H]2[C@@H]([C@H]1C(=O)NC(CC1CCC1)C(=O)C(N)=O)C2(C)C)C(C)(C)C)C(C)(C)C (stereo not given in full) | 250 | 9 | 
C=CCNC(=O)C(=O)C(CCCC)NC(=O)[C@@H]1[C@@H]2[C@H](CN1C(=O)[C@@H](NC(=O)N[C@H](COC(=O)NCC)C(C)(C)C)C1Cc3ccccc3C1)C2(C)C (stereo not given in full) | 400 | 23 | 
C#CCCC(NC(=O)[C@@H]1[C@@H]2[C@H](CN1C(=O)[C@@H](NC(=O)NC1(COC(=O)NCC)CCCCC1)C1(C)CCCCC1)C2(C)C)C(=O)C(=O)NCC=C (stereo not given in full) | 600 | 9 | 
CC(C)NC(=O)OC[C@@H](NC(=O)N[C@H](C(=O)N1C[C@H]2[C@@H]([C@H]1C(=O)NC(CC1CCC1)C(=O)C(N)=O)C2(C)C)C1Cc2ccccc2C1)C(C)(C)C (stereo not given in full) | 200 | 9 | 
C#CCCC(NC(=O)[C@@H]1[C@@H]2[C@H](CN1C(=O)[C@@H](NC(=O)N[C@H](COC(=O)NCC)C1CCCCC1)C1(C)CCCCC1)C2(C)C)C(=O)C(=O)NCC=C (stereo not given in full) | 200 | 13 | 
CC(C)(C)OC[C@@H](NC(=O)N[C@H](C(=O)N1C[C@H]2[C@@H]([C@H]1C(=O)NC(CC1CCC1)C(=O)C(N)=O)C2(C)C)C1(C)CCCCC1)C(C)(C)C (stereo not given in full) |  | 100 | 
CC(C)(C)[C@H](NC(=O)N[C@H](COCc1ccccc1)C(C)(C)C)C(=O)N1C[C@H]2[C@@H]([C@H]1C(=O)NC(CC1CCC1)C(=O)C(N)=O)C2(C)C (stereo not given in full) |  | 130 | 
C#CCCC(NC(=O)[C@@H]1[C@@H]2[C@H](CN1C(=O)[C@@H](NC(=O)N[C@H](COC(=O)NCC1CCCCC1)C(C)(C)C)C1(C)CCCCC1)C2(C)C)C(=O)C(=O)NCC=C (stereo not given in full) | 250 | 20 | 
C#CCCC(NC(=O)[C@@H]1[C@@H]2[C@H](CN1C(=O)[C@@H](NC(=O)N[C@H](COC(=O)NC(C)C)C(C)(C)C)C1(C)CCCCC1)C2(C)C)C(=O)C(=O)NCC=C (stereo not given in full) | 150 | 8 | AUC(0-t) at 6 h [7]: 7.9 µM·h; concentration at 6 h [5]: 1110 ng/g
COC[C@@H](NC(=O)N[C@H](C(=O)N1C[C@H]2[C@@H]([C@H]1C(=O)NC(CC1CCC1)C(=O)C(N)=O)C2(C)C)C1(C)CCCC1)C(C)(C)C (stereo not given in full) | 400 | 22 | 
COC[C@@H](NC(=O)N[C@H](C(=O)N1C[C@H]2[C@@H]([C@H]1C(=O)NC(CC1CCC1)C(=O)C(N)=O)C2(C)C)C1CCCCC1)C(C)(C)C (stereo not given in full) | 300 | 30 | 
C#CCCC(NC(=O)[C@@H]1[C@@H]2[C@H](CN1C(=O)[C@@H](NC(=O)N[C@H](COC(=O)NCC(C)C)C(C)(C)C)C1(C)CCCCC1)C2(C)C)C(=O)C(=O)NCC=C (stereo not given in full) | 70 | 9 | AUC(0-t) at 6 h [7]: 4.9 µM·h; concentration at 6 h [5]: 750 ng/g
C=CCNC(=O)C(=O)C(CCC)NC(=O)[C@@H]1[C@@H]2[C@H](CN1C(=O)[C@@H](NC(=O)N[C@H](COC(=O)NC(C)C)C(C)(C)C)C1(C)CCCCC1)C2(C)C (stereo not given in full) | 150 | 24 | AUC(0-t) at 6 h [7]: 6.6 µM·h; concentration at 6 h [5]: 808 ng/g
C=CCNC(=O)C(=O)C(CCCC)NC(=O)[C@@H]1[C@@H]2[C@H](CN1C(=O)[C@@H](NC(=O)N[C@H](COC(=O)NCC)C(C)(C)C)C1(C)CCCCC1)C2(C)C (stereo not given in full) | 400 | 28 | 
